# Screening data from PubChem.
# M5 antag: antagonists of human muscarinic M5 receptor (CHRM5); inhibition, % at 3 µM; P08912; AID 624040; actives 0.59% (n = 360,000); CHO-hM5 cells, Fluo-8 calcium fluorescence, ACh EC80;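 active means inhibition above a per-plate cutoff, the mean of that plate's test compounds plus 3 SD, cut at about 27% in these data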;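 further: 0% = acetylcholine EC80 with DMSO and 100% = DMSO without agonist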
# M5 ag: CHRM5 agonism in calcium assay; P08912; CHO-K1 hM5 cells, Fluo-8 calcium fluorescence; 0% DMSO wells, 100% maximal acetylcholine response; activation, % at 3 µM; actives 0.19% (n = 360,000);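 active means activation above the run's mean over test compounds plus 3 SD, cut at about 23% in these data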;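 further: signal is peak over basal fluorescence ratio across the kinetic read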
# M5 PAM: potentiates acetylcholine response at human M5 receptor; activation, % at 3 µM; AID 624038; CHO-K1 hM5, Fluo-8 calcium, ACh EC20 PAM; 0% = ACh EC20, 100% = ACh EC100; P08912; actives 0.3% (n = 360,000);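 active means activation above the run cutoff, the mean activation of all test compounds plus 3 SD, cut at about 18% in these data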
#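 System: CHO-K1 cell line with stable human muscarinic M5 receptor expression | Also added: EC20 acetylcholine as agonist stimulus | Compound: One concentration, 3 µM final (nominal) | Timing: Fluo-8 loading 80 min at 37 °C plus 30 min room temperature | Measured by: Fluo-8 calcium dye fluorescence, kinetic read | Read-out basis: % activation, ACh-normalized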
# M1 ag: activates human CHRM1 receptor; P11229; CHO-K1 hM1, Fluo-8 calcium fluorescence, agonist mode; 0% DMSO, 100% acetylcholine EC100; activation, % at 3 µM; actives 0.33% (n = 360,000); AID 588814;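 active means activation above the run's mean compound activation plus 3 SD, cut at about 16% in these data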;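 further: peak over basal fluorescence ratio within a 140 s kinetic read after compound addition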
# Target sequence (P11229 whole entry, looked up): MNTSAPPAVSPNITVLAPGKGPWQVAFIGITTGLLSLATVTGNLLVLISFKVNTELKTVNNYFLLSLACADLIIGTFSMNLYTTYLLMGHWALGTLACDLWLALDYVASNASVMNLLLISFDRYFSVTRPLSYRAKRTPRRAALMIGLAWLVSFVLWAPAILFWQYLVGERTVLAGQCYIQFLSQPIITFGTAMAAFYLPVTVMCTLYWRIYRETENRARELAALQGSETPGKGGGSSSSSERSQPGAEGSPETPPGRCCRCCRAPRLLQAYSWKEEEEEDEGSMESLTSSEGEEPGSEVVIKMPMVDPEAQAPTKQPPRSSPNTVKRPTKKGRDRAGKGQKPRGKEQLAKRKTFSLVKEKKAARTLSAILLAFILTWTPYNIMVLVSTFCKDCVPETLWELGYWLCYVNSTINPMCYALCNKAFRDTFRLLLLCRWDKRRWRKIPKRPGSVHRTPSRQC
# M1 antag: blocks human M1 muscarinic receptor; actives 1.3% (n = 360,000); CHO-K1 hM1, Fluo-8 calcium fluorescence, ACh EC80 antagonist; P11229; inhibition, % at 3 µM;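 active means percent inhibition above its own plate's cutoff, namely the mean of that plate's compound wells plus 3 SD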;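 further: peak over basal fluorescence ratio during 140 s after agonist addition; 0% = ACh EC80 plus DMSO and 100% = DMSO alone without agonist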
# M1 PAM: human CHRM1 positive allosteric modulation | activation, % at 3 µM | actives 0.088% (n = 360,000) | CHO-K1 hM1, Fluo-8 calcium fluorescence, ACh EC20; 0% = ACh EC20, 100% = maximal ACh | AID 588819; in the data active means activation above about 19%, passing the limit was not always enough
# The depositor's hits bear a star; x = no result given. Sampled rows, rich in hits. Any-hit rate of the full collection: about 2%.
SMILES,M5 antag,M5 ag,M5 PAM,M1 ag,M1 antag,M1 PAM
CCOC1=C2[C@H](c3ccc(Cl)cc3)N(S(=O)(=O)c3ccc(C)cc3)C[C@H]2n2c(=O)n(-c3ccccc3)c(=O)n2C1,8.2,2.5,-5.4,-0.2,-5.9,4.5
CCc1nonc1NC(=O)c1oc2cc(C)c(Cl)cc2c1C,-16.5,-2.9,25.4*,-1.0,-3.8,2.0
CCOC(=O)C1(CCOc2ccccc2)CCN(Cc2cccc(OC)c2OC)CC1,22.4,-14.0,-29.0,-1.7,41.7*,-23.7
O=Cc1ccc(N2CCCC2)c([N+](=O)[O-])c1,-8.8,-2.8,-3.9,-6.8,-7.3,12.2
O=C(Nc1ccc(OC(F)F)c(Cl)c1)c1cccc(OC(F)F)c1,39.6*,-5.1,-21.8,-3.8,19.5,-15.0
COc1ccc(C(=O)NNC(=S)NC(=O)c2cccs2)cc1,4.4,5.8,-2.9,10.1,12.3,-9.2
OC1CC2CCC(C1)N2CCCN1c2ccccc2Sc2ccc(Cl)cc21 (centres undefined),25.9,-8.8,-40.4,1.5,67.4*,-27.2
CCOC(=O)c1cc2c(c(CCO)n1)[C@@H](CCO)N(S(=O)(=O)C(C)(C)C)C2,2.3,0.7,-3.4,-2.3,-3.6,-1.4
COc1cc(S(=O)(=O)NCC2CCCO2)c(OC)cc1Cl (centres undefined),-10.1,-0.3,2.4,5.4,-63.0,25.9*
CC1(C(=O)NCc2cccc(Cl)c2)Cc2c(-c3cccc(C(N)=O)c3)ccnc2O1 (centres undefined),-2.9,-0.9,3.3,3.2,-17.0,17.5
Cc1csc(SCC(=O)Nc2sc3c(c2C#N)CCC3)n1,-3.3,0.2,4.9,-1.4,-3.1,1.9
CCOc1ccc(S(=O)(=O)Nc2nc3ccccc3nc2-n2ccc(=NC(=O)c3ccccc3C)cc2)cc1,39.9*,30.1*,-17.5,21.4*,25.8,-9.4
O=C1CCC(C(=O)N2CCCC2)CN1Cc1cccc(C(F)(F)F)c1 (centres undefined),-4.2,-1.9,2.2,-3.8,-10.1,8.1
COCc1ccc(C(=O)N(C)CC2CCCN(CCc3ccccc3F)C2)o1 (centres undefined),16.7,-10.0,-6.0,-5.1,48.4*,-19.9
COc1cccc(N2CCN(c3ncnc4c3cnn4-c3ccc(C)cc3C)CC2)c1,46.7*,6.8,-23.6,3.3,63.5*,-23.1
Clc1ccc(CN2CCC(c3ccccc3)CC2)cc1,12.7,-6.4,-8.4,-8.1,-3.1,0.6
CCOC(=O)N1CCN(CCC(=O)Nc2cccc(Cl)c2C)CC1,4.2,2.4,-4.0,51.7*,38.8*,-26.7
Oc1ccc(Cl)cc1/C=N/c1nccs1,-3.8,-1.7,-0.7,-3.6,-10.3,5.7
COc1ccccc1CNc1nc(NCc2ccccc2F)c2sccc2n1,26.1,1.9,-30.1,1.3,40.2*,-15.9
CC1CCN(C(=O)COC(=O)c2cccc(S(=O)(=O)N3CCOCC3)c2)CC1,-5.3,-0.3,-0.9,-0.6,-11.2,6.6
O=C(CNC(=O)c1ccccc1F)N/N=C/c1cn[nH]c1-c1ccccc1,28.9*,-9.3,-20.6,-10.5,41.4*,-29.6
Cc1cc(C)cc(N(CC(=O)NCc2ccc(F)cc2)C(=O)c2snc(C(N)=O)c2N)c1,-5.5,10.3,3.0,16.4*,-6.3,11.4
CCOC(=O)C1CCCN(C(=O)c2ccco2)C1 (centres undefined),1.2,10.3,-2.1,51.8*,14.7,-26.9
O=C1c2cccc3c(O)ccc(c23)C(=O)N1Cc1ccccc1,56.5*,173.1*,-33.6,262.3*,69.9*,-28.1
Cc1ccc2c(c1)nnn2C1CCN(S(=O)(=O)c2ccc(C(=O)N3C(C)CCCC3C)cc2)CC1 (centres undefined),22.2,-5.8,-36.8,0.9,33.4*,-12.4
CC(C)(C)NC(=O)c1ccccc1-c1nc2ccccc2s1,5.5,-2.2,0.4,18.0*,-5.2,5.3
CSCCC(NS(=O)(=O)c1ccc2c(c1)OCCO2)C(=O)N(C)Cc1ccc(F)cc1 (centres undefined),6.5,2.1,-8.6,-0.8,16.5,-7.1
COc1ccc(NS(=O)(=O)c2ccc(C)c(C(=O)NCc3ccccc3CN3CCCC3)c2)cc1,-0.7,-1.8,1.2,-8.6,0.1,-5.2
